Results on one compound are retold here after paper PMC3791136 (Journal of the American Chemical Society, 2013).

This assay has as its system A2780 cells. Nature of the assay: Cytotoxicity with ER stress inhibitor salubrinal. In kind it is cell-based. The conditions noted are these: salubrinal 10 μM. The gist of the method:
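A2780 cells given the test compound alone or co-administered with salubrinal (10 μM, an ER stress inhibitor). IC50 values were compared with and without inhibitor, with cisplatin run alongside.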

`N.N.[Cl][Pt][Cl]` [cisplatin]: the “effect of salubrinal on toxicity” value is listed as “limited effect”.
